Data on 22 molecules can be found in ChEMBL document CHEMBL1921796, “Synthesis of 6-(het) ary Xylocydine analogues and evaluating their inhibitory activities of CDK1 and CDK2 in vitro” (Bioorg Med Chem, 2011).

In assay [1] the target is Cyclin-dependent kinase 2/cyclin A (Homo sapiens, UniProt P24941+P20248+P78396). Put plainly: (§1) Inhibition of CDK2/Cyclin A2 in human HeLa cell extracts using histone H1 as substrate preincubated for 30 mins before substrate addition measured after 15 mins by autoradiography. The format is protein-complex assay. The note with it: hela. The method, boiled down: (§2)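 CDK2 immunoprecipitated (6 h, 4 °C) from 200 µg extract of HeLa cells seeded 24 h and then given 50 µg/ml etoposide in DMEM with 5% newborn calf serum for 12 h. After washing, kinase preincubated 30 min with 0–200 µM inhibitor.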

Assay [2] has as its target Cyclin-dependent kinase 1/cyclin B1 (Homo sapiens, UniProt P06493+P14635). In words: (§3) Inhibition of CDK1/Cyclin B in human HeLa cell extracts using histone H1 as substrate preincubated for 30 mins before substrate addition measured after 15 mins by autoradiography. The note with it: hela. The format is protein-complex assay. The method, boiled down: (§4)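 HeLa cells seeded for 24 h, then given 80 nM paclitaxel in DMEM with 5% newborn calf serum for 12 h. 200 µg extract immunoprecipitated with anti-CDK1 antibody, 6 h at 4 °C, and washed.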

In assay [3] the target is Cyclin-dependent kinase 2/cyclin A (Homo sapiens, UniProt P24941). Described as §1. The format is protein-complex assay. In short, it runs like this:
as §2

Assay [4] deals with HeLa. Put plainly: Cell cycle arrest in human HeLa cells assessed as accumulation at G2 phase at 12.5 uM after 72 hrs by DAPI staining-based FACS analysis (reference value: 13.73%). The format is functional. Background: Flow cytometry measures light scatter and fluorescence of single cells or particles in a stream.
Assay [5] relates to HeLa. In words: Cell cycle arrest in human HeLa cells assessed as accumulation at G2 phase at 6.25 uM after 72 hrs by DAPI staining-based FACS analysis (reference value: 13.73%). The format is functional.
In assay [6] the test system is HeLa. In words: Cell cycle arrest in human HeLa cells assessed as accumulation at G1/S phase at 6.25 uM after 72 hrs by DAPI staining-based FACS analysis (reference value: 86.27%). The assay is classed as functional.
The test system of assay [7] is HeLa. In words: Cell cycle arrest in human HeLa cells assessed as accumulation at G1/S phase at 12.5 uM after 72 hrs by DAPI staining-based FACS analysis (reference value: 86.27%). The format is functional.
Assay [8] has as its target Cyclin-dependent kinase 1/cyclin B1 (Homo sapiens, UniProt P06493). The description is as §3. The format is protein-complex assay. The method, boiled down:
as §4

As usually defined, the IC50 is the concentration that gives 50% inhibition.

Structures are written as SMILES.

Sequence of Cyclin-dependent kinase 1/cyclin B1 (Homo sapiens, UniProt P06493) (P06493 whole entry): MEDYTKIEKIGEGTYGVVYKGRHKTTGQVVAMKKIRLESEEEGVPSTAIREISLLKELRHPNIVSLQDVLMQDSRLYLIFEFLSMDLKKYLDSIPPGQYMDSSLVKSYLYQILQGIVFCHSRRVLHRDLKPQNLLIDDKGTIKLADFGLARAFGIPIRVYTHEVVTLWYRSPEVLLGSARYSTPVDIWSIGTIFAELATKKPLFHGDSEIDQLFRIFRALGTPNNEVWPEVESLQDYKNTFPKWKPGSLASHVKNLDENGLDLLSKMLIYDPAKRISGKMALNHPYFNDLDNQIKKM
Sequence of Cyclin-dependent kinase 1/cyclin B1 (Homo sapiens, UniProt P06493) (P14635 whole entry, further chain): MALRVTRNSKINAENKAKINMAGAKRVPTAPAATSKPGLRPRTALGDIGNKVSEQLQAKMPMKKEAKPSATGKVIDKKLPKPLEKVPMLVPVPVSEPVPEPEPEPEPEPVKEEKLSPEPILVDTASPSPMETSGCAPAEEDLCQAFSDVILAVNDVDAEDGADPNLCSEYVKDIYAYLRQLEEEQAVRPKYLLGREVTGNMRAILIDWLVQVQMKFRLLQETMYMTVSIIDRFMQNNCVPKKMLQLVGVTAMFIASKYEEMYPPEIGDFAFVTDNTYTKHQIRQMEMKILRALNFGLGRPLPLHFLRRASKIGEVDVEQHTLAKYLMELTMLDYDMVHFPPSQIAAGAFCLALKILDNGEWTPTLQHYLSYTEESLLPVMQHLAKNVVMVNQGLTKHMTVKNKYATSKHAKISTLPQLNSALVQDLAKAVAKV
Sequence of Cyclin-dependent kinase 1/cyclin B1 (Homo sapiens, UniProt P06493+P14635) (P06493 whole entry): as the sequence (P06493 whole entry) above
Sequence of Cyclin-dependent kinase 1/cyclin B1 (Homo sapiens, UniProt P06493+P14635) (P14635 whole entry): as the sequence (P14635 whole entry, further chain) above

For `COc1ccc(-c2c(C(N)=O)c3c(N)ncnc3n2[C@H]2O[C@@H](CO)[C@@H](O)[C@@H]2O)cc1`, the IC50 result in assay [1] and in assay [2] was “Not Active” in each case.
In the case of `N#Cc1c(Br)n([C@H]2O[C@@H](CO)[C@@H](O)[C@@H]2O)c2ncnc(N)c12`, the half-inhibitory concentration (IC50) result in assay [1] and in assay [2] was “Not Active” each time.
Turning to `Cc1ccc(-c2c(C#N)c3c(N)ncnc3n2[C@H]2O[C@@H](CO)[C@@H](O)[C@@H]2O)cc1`, the IC50 result in assay [1] and in assay [2] was “Not Active” each time.
As for `COc1ccc(-c2c(C#N)c3c(N)ncnc3n2[C@H]2O[C@@H](CO)[C@@H](O)[C@@H]2O)cc1`, the 50% inhibitory concentration (IC50) result in assay [1] and in assay [2] was “Not Active” in each case.
Take `COc1cccc(-c2c(C#N)c3c(N)ncnc3n2[C@H]2O[C@@H](CO)[C@@H](O)[C@@H]2O)c1`: the IC50 entry in assay [1] and in assay [2] was “Not Active” throughout.
Turning to `CC(C)(C)c1ccc(-c2c(C#N)c3c(N)ncnc3n2[C@H]2O[C@@H](CO)[C@@H](O)[C@@H]2O)cc1`, the 50% inhibitory concentration (IC50) entry in assay [1] and in assay [2] was “Not Active” in each case.
For `N#Cc1c(-c2ccc(Br)cc2)n([C@H]2O[C@@H](CO)[C@@H](O)[C@@H]2O)c2ncnc(N)c12`, the IC50 result in assay [1] and in assay [2] was “Not Active” each time.
With `N#Cc1c(-c2cccc(Br)c2)n([C@H]2O[C@@H](CO)[C@@H](O)[C@@H]2O)c2ncnc(N)c12`, the IC50 entry in assay [1] and in assay [2] was “Not Active” throughout.
Take `N#Cc1c(-c2ccc[nH]2)n([C@H]2O[C@@H](CO)[C@@H](O)[C@@H]2O)c2ncnc(N)c12`: the IC50 result in assay [1] and in assay [2] was “Not Active” in each case.
For the molecule `N#Cc1c(-c2cccs2)n([C@H]2O[C@@H](CO)[C@@H](O)[C@@H]2O)c2ncnc(N)c12`, the IC50 in assay [3] is 4.6 µM; in assay [8], more than 100 µM. Further, the Activity is on record as 0.13% in the assay with HeLa [4], 3.7% with HeLa [5], 96.3% in the assay on HeLa [6] and 99.87% with HeLa [7].
`N#Cc1c(-c2ccco2)n([C@H]2O[C@@H](CO)[C@@H](O)[C@@H]2O)c2ncnc(N)c12`: the half-maximal inhibitory concentration (IC50) in assay [3] is 4.8 µM; in assay [8], more than 100 µM. The Activity was found to be 7.26% with HeLa [4], 14.87% in the assay on HeLa [5], 85.13% in the assay with HeLa [6] and 92.74% with HeLa [7].
On to `N#Cc1c(-c2ccc(Br)s2)n([C@H]2O[C@@H](CO)[C@@H](O)[C@@H]2O)c2ncnc(N)c12`, for which the IC50 is 55 µM in assay [3] and more than 100 µM in assay [8]. Also, the Activity with HeLa [4] was 0.22%; in the assay on HeLa [5], 13.17%; with HeLa [6] it was 86.83%; with HeLa [7], 99.79%.
Regarding `Cc1ccc(-c2c(C(N)=O)c3c(N)ncnc3n2[C@H]2O[C@@H](CO)[C@@H](O)[C@@H]2O)cc1`, the IC50 result in assay [1] and in assay [2] was “Not Active” in each case.
Consider `COc1cccc(-c2c(C(N)=O)c3c(N)ncnc3n2[C@H]2O[C@@H](CO)[C@@H](O)[C@@H]2O)c1`, for which the IC50 result in assay [1] and in assay [2] was “Not Active” throughout.
Consider `CC(C)(C)c1ccc(-c2c(C(N)=O)c3c(N)ncnc3n2[C@H]2O[C@@H](CO)[C@@H](O)[C@@H]2O)cc1`, for which the IC50 entry in assay [1] and in assay [2] was “Not Active” each time.
In the case of `NC(=O)c1c(-c2ccc(Br)cc2)n([C@H]2O[C@@H](CO)[C@@H](O)[C@@H]2O)c2ncnc(N)c12`, the concentration for half-maximal inhibition (IC50) entry in assay [1] and in assay [2] was “Not Active” throughout.
With `NC(=O)c1c(-c2cccc(Br)c2)n([C@H]2O[C@@H](CO)[C@@H](O)[C@@H]2O)c2ncnc(N)c12`, the IC50 result in assay [1] and in assay [2] was “Not Active” in each case.
For `NC(=O)c1c(-c2ccc[nH]2)n([C@H]2O[C@@H](CO)[C@@H](O)[C@@H]2O)c2ncnc(N)c12`, the half-inhibitory concentration (IC50) result in assay [1] and in assay [2] was “Not Active” throughout.
For `NC(=O)c1c(-c2cccs2)n([C@H]2O[C@@H](CO)[C@@H](O)[C@@H]2O)c2ncnc(N)c12`, the concentration for half-maximal inhibition (IC50) result in assay [1] and in assay [2] was “Not Active” each time.
Take `NC(=O)c1c(-c2ccco2)n([C@H]2O[C@@H](CO)[C@@H](O)[C@@H]2O)c2ncnc(N)c12`: the concentration for half-maximal inhibition (IC50) result in assay [1] and in assay [2] was “Not Active” each time.
For `NC(=O)c1c(-c2ccc(Br)s2)n([C@H]2O[C@@H](CO)[C@@H](O)[C@@H]2O)c2ncnc(N)c12`, the concentration for half-maximal inhibition (IC50) entry in assay [1] and in assay [2] was “Not Active” in each case.
`NC(=O)c1c(Br)n([C@H]2O[C@@H](CO)[C@@H](O)[C@@H]2O)c2ncnc(N)c12` [XYLOCYDINE]: the results for the IC50 in assay [3] and in assay [8] were 0.061 µM and 0.0014 µM, respectively.
